Measurements: paper PMC4780734 (International Journal of Nanomedicine, 2016)
Entries after “also recorded” stand apart in the source; their conditions may differ.

Tests used:
[1] = Pharmacokinetic study after single IV injection; assay type: in vivo, male Sprague–Dawley rats
[2] = Particle size distribution by dynamic light scattering; assay type: physicochemical; details: hydrodynamic size
[3] = Critical aggregation concentration by fluorescence pyrene method; assay type: physicochemical; details: in saline
[4] = Lower critical solution temperature; assay type: physicochemical
[5] = Solubility of the isolated solid; assay type: physicochemical; details: light yellow solid
[6] = tested on: non-small-cell lung carcinoma A549 cells; assay: Biodistribution of Cy5.5-labeled PP by ex vivo imaging in tumor-bearing mice; parameters: species or system BALB/C nude mice; details: Cy5.5-labeled PP 60 mg/kg IV
Outline: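 BALB/C nude mice (5 weeks, 15–20 g) were acclimatised for 4 days. A549 cells (1×10^7 in serum-free RPMI 1640) were injected s.c. into the right flank. After 2 weeks, with tumours at 250–300 mm3, mice received the Cy5.5-labelled conjugate (60 mg/kg in saline) IV via the tail vein. Mice were killed at 12, 24, 48 and 72 h, with blood taken by cardiac puncture. Tumour, muscle, liver, kidney, spleen, lung and blood were imaged by CCD camera through a 680–720 nm Cy5.5 emission filter.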

[7] = Clearance study of Cy5.5-labeled PP from major organs by ex vivo imaging; assay type: in vivo, BALB/C nude mice; details: Cy5.5-labeled PP 300 mg/kg IV, mice without tumor, postinjection
Outline: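 Tumour-free BALB/C nude mice (n=30; 5 weeks, 15–20 g; acclimatised 4 days) received the Cy5.5-labelled conjugate at 300 mg/kg IV via the tail vein. Mice were killed at short intervals during week 1, then weekly. Dissected organs were imaged by CCD camera through a 680–720 nm Cy5.5 filter until each organ's intensity fell below that of a blank organ.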

[8] = Bioimaging of Pt in mouse kidney by laser ablation ICP-MS; assay type: in vivo; details: listed as PP
Outline: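 Mouse kidneys were dissected at 2, 12 and 24 h after IV injection, following the biodistribution procedure. Reference drug was dosed to match on (dach)Pt content. Kidneys were cryostat-sectioned at 100 μm and dried at room temperature. Pt was mapped by femtosecond laser ablation ICP-MS.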

male ICR mice = assay: Acute toxicity study; assay type: in vivo
In vitro release of = assay type: physicochemical; details: for accumulated amount of released (dach)Pt(II): pH 7.4, 37°C
Outline: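 Conjugate solution (2 mg/mL) was dialysed in cellulose tubing (MWCO 2,000 Da) against phosphate buffer at pH 5.4 or 7.4, at 37°C with stirring at 100 rpm under sink conditions. Dialysate was sampled at set times over 10 days. Released Pt was measured by ICP-MS and expressed as cumulative % of total loaded (dach)Pt.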

[9] = tested on: gastric tumor cell line (MKN-28); assay: Nude mouse xenograft trial; assay type: in vivo, BALB/C nude mice
Outline: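 MKN-28 xenografts were grown in BALB/C nude mice (5 weeks, 15–20 g). Test and reference drugs were dosed to equal (dach)Pt content, at 8 mg (dach)Pt/kg, and reference drug was also given at 16 mg (dach)Pt/kg. Tumour growth and body weight were monitored.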

Molecule: O=C1[O][Pt]2([NH][C@@H]3CCCC[C@H]3[NH]2)[O]C1=O [Oxaliplatin, oxaliplatin, reference compound]
- AUC ([1]; single IV 1 mg (dach)Pt/kg, male rats, listed as OX): 2,320.4 ng h/mL

Molecule: [NP(MPEG550)(AE)(AA)Pt(dach)]n [Polyplatin]
- mean diameter [2]: 55.1 nm
- critical aggregation concentration (CAC) [3]: 18.5 mg/L
- critical aggregation concentration (CAC) ([3]; unit as printed in b33): 18.5 mg/L
- Lower critical solution temperature (LCST) ([4]; 5% solution): higher than 100 °C
- Lower critical solution temperature (LCST) ([4]; given with the synthesis): > 100 °C
- solubility [5]: soluble in water and polar organic solvents
- plasma concentration course (fluorescence) ([6]; 12 to 72 hours postinjection): decrease slowly
- tumor accumulation / tumor selectivity ([6]; A549 tumor-bearing mice, EPR effect, listed as PP): high tumor selectivity
- time of maximum concentration in tumor ([6]; A549 tumor-bearing mice, postinjection): 48 h
- tumor-to-tissue ratio, maximum value ([6]; at 48 hours postinjection): 12
- time to clearance from all the major organs including the liver [7]: about 4 weeks
- excretion of platinum from kidney ([8]; 12 and 24 hours postinjection): more rapidly excreted than monomeric OX
- platinum distribution/accumulation in kidney ([8]; 2 hours postinjection, same dose based on (dach)Pt content): accumulates much less in kidney; also recorded: much less and relatively homogeneous distribution; also recorded: accumulated much less in the kidney
- clearance time relative to OX ([1]; PP (6.3 mL/h) compared with OX (116.36 mL/h)): about 18 times
- half-life of the β phase relative to OX ([1]; PP compared with OX, rats): more than twice longer
- t1/2 β ([1]; single IV 1 mg (dach)Pt/kg, male rats, listed as PP): 13.3 h
- body weight change depending on the dose (male ICR mice; 5, 50, 300 and 2,000 mg/kg IV, 14 days): no considerable difference in body weight change
- LD50 (male ICR mice; IV in saline, ICR mice, 14 days observation): more than 2000 mg/kg
- accumulated amount of platinum released (In vitro release of; pH 5.4, 37°C, 10 days): 98%
- accumulated amount of released (dach)Pt(II) (In vitro release of; 24 hours): 18%
- accumulated amount of released (dach)Pt(II) (In vitro release of; 10 days): 72%
- antitumor activity ([9]; 8 mg (dach)Pt/kg IV on days 1, 5, 9, MKN-28 xenograft): comparable to OX
- death of test mice ([9]; 16 mg (dach)Pt/kg IV, MKN-28 xenograft): without any death
- antitumor efficacy compared with OX, overall ([9]; MKN-28 xenograft, listed as PP): remarkably higher antitumor activity
- systemic toxicity compared with OX ([9]; MKN-28 xenograft, listed as PP): lower systemic toxicity; also recorded: low systemic toxicity
- antitumor activity ([9]; double dose of 16 mg (dach)Pt/kg IV on days 1, 5, 9, MKN-28 xenograft, listed as PP): much better activity
- body weight changes ([9]; low and high doses, during the drug injection period (days 1, 5, and 9)): nearly no body weight changes
